From PubChem
VIM-2 inh: blocks Pseudomonas aeruginosa VIM-2 metallo-beta-lactamase; inhibition, % at 5.6 µM; purified VIM-2, nitrocefin hydrolysis, epi-absorbance fluorescence; AID 1527; 290,000 compounds, 0.89% hits;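 active means inhibition above the mean of all tested compounds plus 3 SD, cutoff set per screening run, cut at about 7.5% in these data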;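 further: red hydrolysis product quenches plate fluorescence so inhibitors raise well fluorescence; 0% = enzyme with DMSO and 100% = DMSO without enzyme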
PvdQ acylase: P. aeruginosa PvdQ acylase inhibition; purified PvdQ acylase, fluorescence plate reader; inhibition, % at 10 µM; 340,000 compounds, 0.063% hits; in the data active means inhibition above about 30%, passing the limit was not always enough;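 further: 0% = vehicle neutral wells and 100% = reference inhibitor wells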
PLC-beta3 inh: inhibitors of human phospholipase C beta3 | Purified PLC-beta3, fluorogenic substrate, fluorescence | 370,000 compounds, 0.18% hits | AID 720704 | Q01970 | inhibition, % at 12.2 µM; in the data active means inhibition above about 11%;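 further: 0% = median of compound wells on plate and 100% = full blocker control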
IMP-1 inhibitor: blocks Pseudomonas aeruginosa IMP-1 metallo-beta-lactamase; purified IMP-1, nitrocefin hydrolysis, epi-absorbance fluorescence; inhibition, % at 5.6 µM; 290,000 compounds, 0.45% hits;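 active means inhibition above the mean plus 3 SD of all compounds in the same screening run, cut at about 4.5% in these data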;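 further: 0% = IMP-1 with DMSO and 100% = DMSO wells lacking enzyme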
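System – purified recombinant IMP-1 beta-lactamase · Input – IMP-1 dispensed at 0.2 nM · Timing – 15 min preincubation plus 25 min reaction at 25 °C · Signal – Epi-absorbance fluorescence, 480 nm excitation, 530 nm emission · Measure – percent IMP-1 inhibition derived from blank-referenced optical density · Controls – Enzyme-plus-DMSO low control, enzyme-free DMSO high control · Replication – singlicate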
PLC-gamma1 inh: PLC-gamma1 (human) inhibition, primary screen; P19174; purified PLC-gamma1, fluorogenic substrate, fluorescence; inhibition, % at 12.2 µM; 370,000 compounds, 0.84% hits; AID 720700; in the data active means inhibition above about 9.5%
The depositor's hits bear a star; i = inactive; / = not tested or not shown. Compounds with a hit are over-represented: about 2% of the library has one in this group of screens.

SMILES | VIM-2 inh | PvdQ acylase | PLC-beta3 inh | IMP-1 inhibitor | PLC-gamma1 inh
O=C(O)c1ccc(S(=O)(=O)/N=C2\C=C(Nc3ccccc3F)C(=O)c3ccccc32)cc1 | 0 | -11 | 0 | -3 | 20*
CCN(CC)c1ccc(N=Nc2nn(C)c(C)c2[N+](=O)[O-])cc1 | -10 | -12 | 4 | -7 | 9
CC(C)(CN1CCNCC1)NS(=O)(=O)c1ccc(Cl)cc1 | / | 8 | -1 | / | 16*
Cc1nc(SCC(N)=O)[nH]c(=O)c1C | / | / | 2 | / | 1
Oc1cccc(/C=N/N(Cc2ccccc2)c2ccccc2)c1 | 0 | -4 | -14 | 0 | 0
Cc1ccc2c(c1)C1CS(=O)(=O)N(Cc3ccc(F)cc3)CN1C2 (centres undefined) | / | / | -11 | / | -9
COc1cc(C2c3sc(=O)[nH]c3SC3C4CCC(C4)C23)ccc1O (centres undefined) | 8.8* | -2 | -3 | 3 | -1
CCSc1nc(N)c2c3c(sc2n1)CN(C)CC3 | 8.5* | / | / | 0 | /
CC(C)[C@@H]1OC(=O)[C@@H]2CCCN2C(=O)[C@H](C)OC(=O)[C@H](C)[C@@H](C(C)C)NC(=O)[C@@H]2CCCN2C(=O)[C@H]([C@H](C)Cc2ccccc2)NC(=O)[C@@H]2CCCN2C(=O)[C@@H](C(C)C)N(C)C1=O | / | / | 1 | / | -1
Cc1c(NC(=O)c2cccnc2Cl)c(=O)n(-c2ccccc2)n1C | 0 | -1 | / | 7.0* | /
CNC(=O)c1c(O)c2cccc3c2n(c1=O)CCC3 | 9.5* | -12 | -5 | -3 | 1
COc1cc2[nH]c(=O)n(Cc3ccc(C(=O)N4CCC(N5CCCCC5)CC4)cc3)c(=O)c2cc1OC | -2 | -17 | / | -3 | /
CC(C)c1onc(C(=O)N2CCC(C(N)=O)CC2)c1[N+](=O)[O-] | 0 | 1 | -10 | 0 | -1
COc1ccc2nc3cccc(OC)c3nc2c1 | 7.7* | -13 | -214 | 0 | -173
Cc1sc2c(c1C)C(O)=C(C(=O)Nc1ccccc1)S(=O)(=O)N2C | 0 | -6 | -11 | 4.6* | 0
CC(C)(c1ccccc1)c1ccc(OCCN2CCOCC2)cc1 | 1 | -3 | -4 | 4.9* | 2
Cc1ccc2c(c1)[C@H]1[C@H](CO2)[C@H](c2ccccc2)[C@]2(C)C(=O)N(CC3CCCO3)CC(=O)N12 (some centres undefined) | / | -3 | 0 | / | 2
O=C(Cc1ccccc1[N+](=O)[O-])OCN1C(=O)c2ccccc2C1=O | -2 | -10 | -5 | -1 | 0
COc1ccc(-c2nnc(SCC(=O)NN=Cc3c(O)ccc4ccccc34)n2-c2ccc(OC)cc2)cc1 | / | / | -4 | / | 0
N=C(N)c1ccc(Cl)cc1 | -3 | -8 | 0 | -1 | 2
O=C(C1CCCN1S(=O)(=O)c1cccc([N+](=O)[O-])c1)N1CCN(c2ccccc2)CC1 (centres undefined) | / | / | 5 | / | 4
NCc1cc2c3c(c1)CCCN3CCC2 | 9.0* | -3 | -32 | -2 | -17
Nc1nc(-c2cccs2)c(-c2cccs2)s1 | -2 | 1 | -104 | 16* | -82
CCCC1CCC2(CCCN2CCOC(=S)NCc2cccc(C)c2)CC1 (centres undefined) | / | / | 1 | / | -1
Cc1nn(-c2ccccc2)c2c1c(C)c(CCC(=O)N1CCOCC1)c(=O)n2C | 10* | -11 | / | -2 | /
SMILES | VIM-2 inh | PvdQ acylase | PLC-beta3 inh | IMP-1 inhibitor | PLC-gamma1 inh
C=CCn1c(-c2ccccc2OC)n[nH]c1=S | 9.8* | -11 | 3 | -2 | 3
O=C1C(=O)N(Cc2ccncc2)C(c2ccccc2F)/C1=C(\O)c1ccc2c(c1)OCCO2 (centres undefined) | 11* | -6 | -22 | -4 | -14
N#CC(c1ccc(Cl)nn1)c1ccccc1Cl (centres undefined) | -5 | 108* | 10 | -3 | 7
O=C(Cn1c(=O)oc2cc(S(=O)(=O)N3CCCC3)ccc21)N1CCCC1 | -1 | -8 | 3 | -6 | -1
CCOC(=O)c1ccc[n+]([O-])c1 | / | 0 | 0 | / | 1
COC(=O)c1cc(-c2c(C)noc2C)c(=O)n2c1CCC2 | / | / | 3 | / | 7
CC(C)n1c(-c2ccccc2F)n[nH]c1=S | 6 | 3 | 1 | 5.0* | -1
COC(=O)c1cc(S(=O)(=O)NCCc2ccc(C)cc2)c[nH]1 | -1 | 0 | 0 | -4 | -2
Cc1ccc(NC(=O)C2=C(C(=O)O)CCCC2)cc1Br | 3 | -16 | -6 | 13* | 6
O=[N+]([O-])c1ccc(N2CCSCC2)cc1 | -4 | 54* | 0 | -1 | -1
O=C1c2cccc3cccc(c23)C(=O)N1CCN1CCN(C(=S)Nc2ccccc2)CC1 | 7.8* | 7 | -2 | -3 | -2
O=C(OCc1c(Cl)cccc1Cl)c1cccnc1Cl | -2 | -4 | 1 | -2 | -2
O=C(OC(C(=O)O)C(OC(=O)c1ccccc1)C(=O)NCc1ccccc1)c1ccccc1 (centres undefined) | 1 | -2 | -4 | 6.4* | -1
CCc1ccc(Nc2n[n+](-c3ccccc3)c(-c3ccc(N(CC)CC)cc3)s2)cc1 | 3 | -27 | -149 | 7.9* | -105
O=C(C1=NN[C@@H]2C(=O)N(c3cccc(F)c3)C(=O)[C@H]12)C(c1ccccc1)c1ccccc1 | -3 | -4 | -12 | 5.2* | -8
COC(=O)[C@]12C[C@H](CC(=O)NCc3cccc(C(F)(F)F)c3)C(=O)N(Cc3cccc4ccccc34)C1=C[C@H](C1CCCC1)O[C@@H]2C | / | / | 3 | / | 0
COc1ccc([C@H]2OC(=O)C[C@H]2C(=O)N2CCCC2)cc1OC | / | / | 1 | / | 1
O=C(Nc1cccc2c1C(=O)NC2=O)c1cccc(N2C(=O)CCC2=O)c1 | 1 | 8 | -61 | 8.8* | -52
Cc1ccc(SC(C)C(=O)Nc2ncn[nH]2)cc1 (centres undefined) | -6 | -12 | 0 | 39* | -1
C[C@@H](CO)N(Cc1cn(Cc2ccccc2)nn1)S(=O)(=O)c1ccc(F)cc1Br | / | / | -1 | / | 2
COc1ccc(-n2cc(COC(=O)NCCc3c[nH]c4ccccc34)nn2)cc1 | / | / | -4 | / | 0
Nc1cc(-c2ccc(Cl)cc2)nn1S(=O)(=O)c1cccc2nsnc12 | 1 | -3 | 5 | 0 | 2
O=C(CSc1nnc(Cc2cccs2)n1-c1ccccc1)Nc1ccccc1-c1ccccc1 | / | / | -1 | / | 2
C[C@@]12C(=O)N(CC3CCCO3)CC(=O)N1[C@H]1c3cc(Cl)ccc3OC[C@@H]1[C@@H]2c1ccccc1 (some centres undefined) | / | -12 | 1 | / | 10*
O=C(CCN1CCN(c2ccccc2)CC1)Nc1ccc2c(c1)OCO2 | -1 | -16 | 1 | -3 | 4
COc1ccc(C(=O)Nc2cc(Cl)c(Br)cc2C(=O)O)cc1 | / | / | -5 | / | -5
